# Assay outcomes deposited in PubChem BioAssay by several laboratories.
# EBV gp42 inh – Epstein-Barr virus gp42 inhibitors, primary screen, biochemical, uHTS, fluorescence polarization; Glycoprotein 42 (Epstein-Barr virus (strain AG876)), Q1HVG2; Fluorescence polarization binding assay, mP read-out; inhibition, % (tested at 21.74 µM); hit rate 0.42% among 220,000; AID 1085, 2008; in the data active = inhibition above about 50%
# Target sequence (Q1HVG2 whole entry, looked up): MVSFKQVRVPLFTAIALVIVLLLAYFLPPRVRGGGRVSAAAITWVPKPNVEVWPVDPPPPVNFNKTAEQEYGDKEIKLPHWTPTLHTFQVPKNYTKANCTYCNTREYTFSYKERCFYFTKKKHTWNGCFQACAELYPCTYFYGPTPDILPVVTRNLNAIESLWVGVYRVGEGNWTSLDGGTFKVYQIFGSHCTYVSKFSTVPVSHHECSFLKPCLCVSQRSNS
# GRK2 aptamer HTS – compounds blocking aptamer binding on GRK2 – biochemical, human GRK2, bead flow cytometry, HTS, primary screen | Beta-adrenergic receptor kinase 1 (Homo sapiens), P25098 | FAM-aptamer displacement from GRK2 | AID 488847, 2010 | hit rate 0.59% among 330,000 | inhibition of aptamer binding, % at 10 µM;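 active = inhibition of aptamer binding above 40%, roughly 3 SD of noise, on plates passing a quality check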;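 note: median bead fluorescence of bound FAM aptamer so fluorescent compounds give negative values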
# MEX-5 binding – MEX-5 zinc finger RNA-binding disruptors – biochemical, C. elegans, fluorescence polarization, MLPCN library, primary screen; activity score (negative = inhibition of binding), % at 10 µM; hit rate 0.38% among 300,000; MEX-5/FITC-TCR2 RNA binding; stronger effect = lower value; Zinc finger protein mex-5 (Caenorhabditis elegans), Q9XUB2;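 active = inhibition past about -25% in most replicates, and total fluorescence under double the plate's negative control median, limit read from the data; inconclusive = replicates evenly split on the limit, or fluorescence at least double controls; inactive = too little inhibition in most replicates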
# T cell HTS – modulators of CD8 T cell-vesicle binding, primary screen, mouse 2C CD8+ T cells, flow cytometry. response (vesicle binding), % at 7 µM. hit rate 0.068% among 330,000. 2C CD8+ T cell-vesicle binding; stronger effect = lower value. AID 2052, 2009;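 active = response, share of CD8 T cells binding vesicles, and their 90th percentile fluorescence all below set limits, cut at about 80% in these data, passing the limit was not always enough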;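 note: values below 100% mean blocked vesicle binding to the CD8+ T cells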
#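 Assay system: 2C TCR transgenic mouse naive CD8+ T cells, MACS-purified | Read-out: CD8+ gate FL2 mean fluorescence as % of same-row positive control | Signal: High-throughput flow cytometry with anti-B7-1 and anti-CD8 staining | Timing: Binding step 1.5 h, 37 °C, antibody labelling 20 min, ice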
# C-LANA FP – inhibitors of KSHV C-LANA binding to DNA, primary screen, biochemical, fluorescence polarization, FAM-LBS DNA, MBP-C-LANA, single point | Kaposi's sarcoma herpesvirus LANA C-terminal domain (residues 932-1162) DNA binding | inhibition, % at 9 µM | hit rate 0.078% among 340,000 | AID 504423, 2011;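 active = highest replicate inhibition at or above 60% at 9 µM, even if other replicates fall short; inactive = all replicates below 60% inhibition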
# Keap1-Nrf2 PPI – Keap1-Nrf2 protein-protein interaction inhibitors, primary screen, biochemical, fluorescence polarization, single point | inhibition, % at 9.4 µM | AID 504523, 2011 | hit rate 0.15% among 340,000 | Kelch-like ECH-associated protein 1 (Homo sapiens), Q14145 | Keap1 Kelch-Nrf2 peptide fluorescence polarization, 1536-well; in the data active = inhibition above about 12%; inconclusive = no clear call, values can overlap the other calls; inactive = below about 7.3%;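 note: human Keap1 Kelch domain with fluorescein labeled Nrf2 9mer peptide probe; higher means more block of Keap1 binding to Nrf2 peptide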
# A number is an active result; – = inactive; ? = inconclusive; · = not tested or not shown. The list is not random: actives were taken first. Their share in the collection is about 1.3%.
SMILES,EBV gp42 inh,GRK2 aptamer HTS,MEX-5 binding,T cell HTS,C-LANA FP,Keap1-Nrf2 PPI
C=CCN1C(=O)/C(=C/c2ccc(N(C)C)cc2)S/C1=N\c1nnc(CC)s1,53,·,–,·,·,·
CC(=O)N1CC=C2C(C#N)=C(N)C(C#N)(C#N)[C@H](c3ccoc3)[C@H]2C1,–,–,–,–,–,–
Cc1nc2ccc(C(=O)Nc3ccc(N(C)C)cc3)cc2s1,·,·,–,–,–,–
COc1ccc(Cn2nnnc2C(c2cccs2)N2CCSCC2)cc1 (stereo unspecified),–,–,–,–,–,–
O=C(NCc1ccco1)c1c(O)c2cccc3c2n(c1=O)CCC3,–,–,–,–,–,–
O=C(NNC(=O)c1ccccc1O)c1ccc(S(=O)(=O)Nc2ccccc2F)cc1,·,–,-25.9,–,–,–
Cc1ccc(NC(=O)CSCC(=O)Nc2ccc(S(=O)(=O)N3CCCC3)cc2)cc1,·,–,–,–,–,–
O=C(O)c1ccccc1N/N=C/c1c(Sc2nnnn2-c2ccccc2)nc2ccccn2c1=O,–,–,-25.6,–,–,–
CCOC(=O)C(=O)N1CCN(c2nc(-c3ccc(Cl)cc3)cs2)CC1,·,–,–,–,–,–
Cn1c(O)c(C=Nc2ccc(N3CCOCC3)cc2)c(=O)n(C)c1=S,111.9,·,-26.8,·,–,–
CCn1c(SCC(=O)NCC2CCCO2)nnc1-c1c[nH]c2ccccc12 (stereo unspecified),–,–,–,0.0,–,–
COc1cccc(-c2nn(C)c3sc(C(=O)NCc4ccccn4)cc23)c1,–,–,–,–,–,–
CCCOc1ccc(C(=O)CCC(=O)OCC(=O)Nc2ccc(Oc3ccccc3)cc2)cc1,–,–,–,–,·,·
CCc1ccc(NC(=O)/C(C#N)=C/c2cc3ccc(C)cc3nc2N2CCOCC2)cc1,–,–,-40.7,–,–,–
Nc1nc(NCCCN2CCOCC2)nc(Nc2ccc(Cl)cc2)c1[N+](=O)[O-],–,–,–,–,·,·
Cc1ccc(NC(=S)c2ccc3ccccc3n2)c(C)c1,·,–,-37.9,–,–,–
N#Cc1ccc(C2=NC(C(F)(F)F)(C(F)(F)F)c3c(n(Cc4ccco4)c(=O)[nH]c3=O)N2)cc1,–,–,–,–,–,–
COc1ccc(/C=C2\N=C(c3c(-c4ccccc4)noc3C)OC2=O)cc1OC,56.9,–,–,–,–,–
CCN(CC)c1ccc2cc(NC(=O)CCC(=O)O)c(=O)oc2c1,74,–,-68,–,–,–
CN1CC=C2C(C#N)=C(N)C(C#N)(C#N)C(c3cccc(Cl)c3Cl)C2C1 (stereo unspecified),86,–,-29,–,–,–
Cc1cccc(N2CC(C(=O)NCC3COc4ccccc4O3)CC2=O)c1C (stereo unspecified),·,–,·,–,–,–
COc1cccc(=O)c2c(C)oc(C)c12,–,–,-70.7,–,–,–
Cc1ccccc1Nc1nnc(SCC(=O)Nc2ncc(C(F)(F)F)cc2Cl)s1,–,–,–,–,–,–
COCCNCCCOc1ccc(Br)cc1Cl,–,–,–,–,–,–
O=C(/C=C/c1ccco1)NC(=S)Nc1ccc(C(=O)O)cc1,·,–,-32.2,–,62.0,–
CS(=O)(=O)c1cccc(C(=O)NC(c2ccccc2)c2ccccc2)c1,–,–,·,–,–,–
Cc1ccc(C2C(C(=O)c3ccco3)=C(O)C(=O)N2c2nnc(C)s2)cc1 (stereo unspecified),77,–,–,–,–,–
Cc1ccc2c(Cl)cc(Cl)c(OCC(=O)NCc3ccco3)c2n1,69,·,·,·,·,·
CCN(CC)c1ccc(C=C2C(=O)OC(C)(C(C)(C)C)OC2=O)cc1 (stereo unspecified),·,–,-69,–,–,–
